Compound activity from PubChem.
MDM2 E3 inh: Mdm2 E3 ligase (human) inhibition | signal enhancement, % at 5 µM | cell-based MDM2 ubiquitination luciferase reporter, 2 h; 0 = plate control, 100 = twice control, blank-subtracted | 0.11% of 210,000 active | Q00987;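 active = signal enhancement of 30% or more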;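 also: luminescence tracks abundance of the self-degrading MDM2-luciferase fusion protein; higher signal means inhibition of MDM2 E3 ligase activity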
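Assay system: stable mammalian line carrying autodegrading MDM2–luciferase fusion reporter; amount: 2000 cells seeded into each well; buffer or medium: DMEM; benchmarks: plate control and blank wells; signal: luciferase luminescence; timing: 2 h compound exposure at 37 °C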
ROMK mod: modulators of human ROMK potassium channel; P48048; Tet-inducible ROMK, thallium flux fluorescence; actives lie on both sides; B-score at 10 µM; 2% of 130,000 active;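 active = signal ratio slope over the read window, or its plate-corrected B-score, at least 3 SD from the plate mean, either direction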;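 also: B-score of the F/F0 ratio slope over 7 to 12 s after thallium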
Target sequence (P48048 whole entry, looked up): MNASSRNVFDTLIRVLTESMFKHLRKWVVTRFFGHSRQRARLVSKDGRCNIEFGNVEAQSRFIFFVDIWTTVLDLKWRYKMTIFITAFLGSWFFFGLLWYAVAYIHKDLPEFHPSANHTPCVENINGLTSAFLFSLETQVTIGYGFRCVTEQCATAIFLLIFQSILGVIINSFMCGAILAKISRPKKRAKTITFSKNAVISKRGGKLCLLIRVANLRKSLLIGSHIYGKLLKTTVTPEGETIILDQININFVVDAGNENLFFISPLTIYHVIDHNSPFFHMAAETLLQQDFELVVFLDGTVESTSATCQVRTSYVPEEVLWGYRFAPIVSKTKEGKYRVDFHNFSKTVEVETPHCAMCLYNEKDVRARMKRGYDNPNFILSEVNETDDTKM
Arbovirus anti: blocks arbovirus infection. arbovirus infection cell-based antiviral screen. inhibition, % at 10 µM. 0.37% of 200,000 active. AID 1251; in the data active = inhibition above about 30%
KCC2 mod: modulators of human KCC2 chloride dependent transport | Q9H2X9 | KCC2 cells, thallium flux FluoZin-2 fluorescence | B-score of Tl+ flux slope (higher = more flux/activation; lower = inhibition) at 10 µM | 2.2% of 190,000 active | AID 1456;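 active = thallium flux slope and its plate-corrected score both differing from the plate sample mean at a set confidence after two filtering rounds, in either direction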;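 also: slope of fluorescence scaled to starting intensity during 10 to 20 s after thallium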
PKD1 inh: PKD1 (human) kinase inhibition | PKD1 kinase fluorescence polarization assay | 0.056% of 200,000 active | Q15139 | inhibition, % (test concentration not listed); in the data active = inhibition above about 50%
m-calpain inh: calpain II (pig) inhibition. AID 1236. purified calpain II, fluorogenic peptide substrate, 30 min. inhibition, % at 16 µM. 0.37% of 220,000 active;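 active = inhibition above about 50%, limit read from the data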
ROMK hit retest: human ROMK channel modulation, retest confirmation; shares compounds with ROMK mod; ROMK thallium flux, fluorescence ratio; active compounds read low; normalized thallium flux (F/F0 slope) at 10 µM; 54% of 3,000 active; AID 1917;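 active = Flux at 10 µM at least 3 SD below or above vehicle control mean in one or both replicates; inconclusive = no clear call, values can overlap the other calls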
Of the large screens only hits and unclear results are named; the others gave an inactive call (follow-up assays come after a bar, where shown). Hits are enriched below; roughly 3.7% of the tested compounds scored in any of these assays.

O=C1NN(c2ccc(Cl)cc2)C(=O)/C1=C\c1ccc(-c2cccc(C(=O)O)c2)o1	none (no result: KCC2 mod)
COc1cc(OC)c(OC)cc1/C=N/NC(=O)CCc1c(C)n[nH]c1C	none (no result: ROMK mod, Arbovirus anti, PKD1 inh)
Clc1ccc2nc3ccccn3c2c1	ROMK mod 3.6 (no result: KCC2 mod) | ROMK hit retest inactive
O=C(c1ccncc1)c1ccc(N2CCN(C3CC(=O)N(Cc4cccs4)C3=O)CC2)cc1 (stereo unspecified)	none (no result: ROMK mod) | ROMK hit retest 0.06
CS(=O)(=O)Nc1ccc(C(=O)Nc2ccccc2C(=O)N2CCCC2)cc1	none (no result: ROMK mod, KCC2 mod) | ROMK hit retest inactive
Cc1ccc2[nH]c3c(NCc4ccco4)ncnc3c2c1	ROMK mod -3.4 (no result: MDM2 E3 inh) | ROMK hit retest 0.0649
CCCCN(CC)C(=O)CSc1nc2c(sc(=S)n2-c2ccc(OCC)cc2)c(=O)[nH]1	ROMK mod 2.8, Arbovirus anti 47 | ROMK hit retest inconclusive
CN1CCC(NC(=O)c2cccs2)CC1	none (no result: ROMK mod) | ROMK hit retest inactive
NC(=O)N/N=C/c1ccccc1OC(=O)c1ccccc1Br	ROMK mod -3.2 | ROMK hit retest 0.052
COc1ccccc1OCC(=O)NCCSCc1ccc(Cl)cc1	none (no result: ROMK mod)
COC(=O)c1ccc(Oc2nc(C)cc(Oc3ccccc3)n2)cc1	none
O=C(CC1C(=O)NC2CCCCC2N1C(=O)c1ccc([N+](=O)[O-])cc1)Nc1ccccc1 (stereo unspecified)	none
COc1ccc(CNC(=O)C/C(C)=N/NC(=O)COc2ccc(C)cc2Br)cc1	ROMK mod 3.4 | ROMK hit retest inactive
Cc1ccc(S(=O)(=O)N2CCC(=O)N(C(COCc3ccc(C(F)(F)F)cc3)Cc3ccccc3)CC2)cc1 (stereo unspecified)	ROMK mod -6.7 (no result: MDM2 E3 inh) | ROMK hit retest inactive
O=C(Nc1ccc(S(=O)(=O)Nc2nccs2)cc1)c1cc(-c2ccccc2Cl)nc2ccccc12	ROMK mod 4.2 | ROMK hit retest inactive
O=C(O)c1ccc(CS(=O)(=O)c2cccc(C(F)(F)F)c2)o1	none (no result: ROMK mod) | ROMK hit retest inactive
COc1cc(NC(=O)c2ccnc(N)c2)cc(C(=O)Nc2cccc(C(F)(F)F)c2)c1	none (no result: ROMK mod, Arbovirus anti, PKD1 inh)
Cn1nc(C(C)(C)C)cc1C(=O)Sc1cccc(Br)c1	none (no result: Arbovirus anti, PKD1 inh)
CC(C)(C)c1ccc(NC(=O)N2CCN(c3ccc([N+](=O)[O-])cn3)CC2)cc1	none (no result: ROMK mod, Arbovirus anti, PKD1 inh)
CCCCOc1ccc(CSCCN)cc1Cl	ROMK mod -3.18 (no result: Arbovirus anti, PKD1 inh) | ROMK hit retest inconclusive
O=C(NCCNc1ccc([N+](=O)[O-])cc1C(F)(F)F)c1ccc(F)cc1	none (no result: ROMK mod)
Cc1cccc(CSCC(=O)NCc2ccc(S(N)(=O)=O)cc2)c1	none
CCOCC(=O)Nc1ccccc1C(=O)N1CCOCC1	none
CC(C)(C)c1ccc(-c2n[nH]c(=S)n2CCCN2CCOCC2)cc1	none
Cc1ccc(C(=O)COc2ccccc2C(=O)Nc2ccccc2)cc1	none (no result: KCC2 mod)
COCCCN1CN(S(=O)(=O)c2cccs2)c2nc3ccccc3nc21	none (no result: Arbovirus anti, PKD1 inh)
CCOC(=O)c1ccc(-n2c(O)c(/C=N/NC(=O)C3COc4ccccc4O3)c3ccccc3c2=O)cc1 (stereo unspecified)	none (no result: ROMK mod) | ROMK hit retest 0.046
CC(C)OC(=O)c1c2c(n3ccccc13)C(=O)c1ccccc1C2=O	none (no result: ROMK mod) | ROMK hit retest 0.051
CCc1cccc(CC)c1NC(=O)c1ccccc1CCc1ccccc1	none (no result: ROMK mod)
O=C(c1ccc(Cl)cc1[N+](=O)[O-])N1CCOCC1	none
CCCCN1C(=O)/C(=C/C=C2\SCCN2C)SC1=S	ROMK mod -3.3 | ROMK hit retest 0.052
CC(NC(=O)/C(C#N)=C/c1ccco1)c1ccccc1 (stereo unspecified)	none (no result: ROMK mod, Arbovirus anti, PKD1 inh)
O=C(CNC(=S)N(Cc1ccccc1)Cc1ccccc1F)NCc1ccc(Cl)cc1	none
CC1CCCc2sc3ncn(N)c(=N)c3c21 (stereo unspecified)	none
CCc1ccc(NC(=S)Nc2cccc(OC)c2)cc1	none
Cc1cnc(NC(=O)c2ccc(OCC3CCCO3)cc2)s1 (stereo unspecified)	none
COc1ccc(OC)c(/C=C2\SC(=S)N(C(C(=O)O)c3ccccc3)C2=O)c1 (stereo unspecified)	none (no result: ROMK mod, Arbovirus anti, KCC2 mod, PKD1 inh) | ROMK hit retest 0.052
C/C(=N\NC(=O)CC#N)c1cc2ccc(O)cc2oc1=O	ROMK mod -3.38 | ROMK hit retest 0.0556
Cc1cccn2c(=O)c3cc(C#N)c(=NC(=O)c4ccncc4)n(CCCOC(C)C)c3nc12	ROMK mod -4.3 (no result: KCC2 mod) | ROMK hit retest 0.049
CCOC(=O)CSc1ccc2ccccc2n1	none
Cc1sc2nc(CSc3cccc(C(F)(F)F)c3)[nH]c(=O)c2c1C	none (no result: ROMK mod)
CNC(=O)CSc1nnc(SCCC(=O)O)s1	none
CCCc1cc(=O)oc2cc(C)cc(O)c12	none (no result: KCC2 mod)
O=C1c2cccc3cccc(c23)C(=O)N1CC1CCN(CC(O)COCc2ccc3c(c2)OCO3)CC1 (stereo unspecified)	none
CC1(C)[C@@H](O)CC[C@]2(C)C3C(O)C=C4[C@H]5C[C@@](C)(C(=O)O)CC[C@]5(C)CC[C@]4(C)[C@]3(C)CC[C@@H]12 (stereo partly specified)	none (no result: ROMK mod, Arbovirus anti, PKD1 inh) | ROMK hit retest inactive
Cc1ccc(C(C(=O)NC2CCCC2)N(Cc2ccco2)C(=O)CCC(=O)Nc2cc(C)on2)cc1 (stereo unspecified)	none (no result: ROMK mod)
O=C1c2ccccc2C(=O)N1CCCn1c(=O)oc2ccccc21	ROMK mod 0.79 (no result: MDM2 E3 inh) | ROMK hit retest inactive
CC(=O)Nc1ccc(S(=O)(=O)N(Cc2ccco2)CC2CCCO2)cc1 (stereo unspecified)	none
Cc1ccc(C(C)C)c(OCc2nn(CC(=O)c3ccc(Cl)cc3)c3[n+]2CCCCC3)c1	ROMK mod -7.5 | ROMK hit retest 0.049
OCCC1CN(Cc2nc(-c3ccc(F)cc3)cs2)CCN1CCc1ccccc1 (stereo unspecified)	ROMK mod -3.9 | ROMK hit retest 0.054
COC(=O)CSc1nc(NC#N)nc(NC(C)C)n1	none (no result: ROMK mod)
Cc1ccc(-n2nnnc2SCC(=O)Nc2sc(C)c(C)c2C#N)cc1C	none (no result: ROMK mod) | ROMK hit retest inactive
CC(C)C[C@@H](CSc1ccc(Br)cc1)N1CCN(C)CCC1=O	none (no result: ROMK mod, Arbovirus anti, PKD1 inh) | ROMK hit retest inactive
O=c1cc(-c2ccc(O)cc2)oc2ccccc12	none
CCOc1ccc(NC(=S)N2CCN(c3ccc(N4CCOCC4)nn3)CC2)cc1	none (no result: ROMK mod)
Cc1ccc(Cl)cc1N1CCN(S(=O)(=O)c2cccc(S(=O)(=O)N3CCCC3)c2)CC1	ROMK mod -3.3 | ROMK hit retest inactive
CC(=O)c1ccc(N2CCN(C(=O)c3cc4c(-c5ccccc5F)nn(C)c4s3)CC2)cc1	none (no result: ROMK mod, KCC2 mod) | ROMK hit retest 0.062
COC(=O)C(CO)NC(=O)C(C)NC(=O)CNC(=O)OCc1ccccc1 (stereo unspecified)	none
O=C(CSc1ncnc2c1cnn2-c1ccccc1)Nc1ccc2c(c1)OCO2	none (no result: ROMK mod, KCC2 mod)
O=C(Cn1c(-c2ccccc2)noc1=O)Nc1ccc(S(=O)(=O)N2CCOCC2)cc1	none (no result: ROMK mod)
